Assay results reported in ChEMBL document CHEMBL3352171, “Synthesis and biological evaluation of andrographolide analogues as anti-cancer agents” (Eur J Med Chem, 2014).
The source made the active and inactive calls. The rule behind the calls is not given here.

Columns and labels:
HEK293 [1] = test: Induction of cell cycle arrest in HEK293 cells assessed as accumulation at G2/M phase at 20 uM after 48 hrs by propidium iodide staining based flow cytometry (reference value: 2.63 +/- 0.7%); format: functional, Homo sapiens
[2] = Hydrolysis half life in pH 7.4 PBS buffer assessed as andrographolide formation by HPLC method; format: physicochemical
HEK293 [3] = test: Induction of cell cycle arrest in HEK293 cells assessed as accumulation at G2/M phase at 10 uM after 48 hrs by propidium iodide staining based flow cytometry (reference value: 2.63 +/- 0.7%); format: functional, Homo sapiens
HEK293 [4] = test: Increase in caspase-3 expression in HEK293 cells at LC50 level after 48 hrs by immunocytochemistry; format: functional, cell-based; details: Homo sapiens
HEK293 [5] = test: Reduction in Bcl-xL expression in p53 deficient HEK293 cells at LC50 level after 48 hrs by Western blot method; format: functional, cell-based; details: Homo sapiens
[6] = Cytotoxicity against human MCF10A cells after 48 hrs by MTT assay; format: cell-based; details: mcf-10a
Outline: (§1)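 Cells seeded at 10,000 per well and exposed to increasing compound concentrations for 48 h. After a PBS wash, MTT (2.5 mg/mL) was added for 6 h at 37 °C, then detergent (10% NP-40, 4 mM HCl), and absorbance was read at 570 nm. LC50 is the concentration causing 50% cell death. Values are means of three independent experiments.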

HEK293 [7] = test: Increase in p53 expression in p53 deficient HEK293 cells at LC50 level after 48 hrs by Western blot method; format: functional, cell-based; details: Homo sapiens
HEK293 [8] = test: Induction of cell cycle arrest in HEK293 cells assessed as accumulation at S phase at 20 uM after 48 hrs by propidium iodide staining based flow cytometry (reference value: 19.9 +/- 0.5%); format: functional, Homo sapiens
HEK293 [9] = test: Induction of apoptosis in HEK293 cells assessed as apoptotic nuclei formation at 5 uM after 48 hrs by DAPI staining based fluorescence microscopy; format: functional, cell-based; details: Homo sapiens
HEK293 [10] = test: Induction of cell cycle arrest in HEK293 cells assessed as accumulation at G2/M phase at 15 uM after 48 hrs by propidium iodide staining based flow cytometry (reference value: 2.63 +/- 0.7%); format: functional, Homo sapiens
HEK293 [11] = test: Increase in Bax expression in HEK293 cells at LC50 level after 48 hrs by Western blot method; format: functional, cell-based; details: Homo sapiens
HEK293 [12] = test: Increase in Bax expression in p53 deficient HEK293 cells at LC50 level after 48 hrs by Western blot method; format: functional, cell-based; details: Homo sapiens
HEK293 [13] = test: Cytotoxicity against HEK293 cells after 48 hrs by MTT assay; format: functional; details: Homo sapiens, HEK293, 48 h; read-out: LC50 (the source's name); outline: as §1
[14] = Induction of DNA adduct formation (unknown origin) using guanosine in presence of glacial acetic acid at 75 degC incubated for 12 hrs by LC-MS method
Outline: (§2)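 Model reaction of compound with guanosine in glacial acetic acid at 75 °C, heated up to 12 h; adduct sought by TLC and LCMS.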

[15] = target: T1, Nuclear factor NF-kappa-B complex (Homo sapiens) (UniProt Q00653+P19838+Q04206); test: Inhibition of NFkappaB (unknown origin) expressed in HEK293 cells assessed as reduction in transcriptional activity after 48 hrs by luciferase reporter gene assay; format: cell-based
Outline: (§3)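 HEK-293 at 70% confluence transfected by calcium phosphate with NF-kB luciferase ([…]) and b-Gal ([…]) plasmids, 6–8 h, then fresh serum medium 12 h; treated 48 h, lysed, luciferase read and normalized to b-galactosidase. Three independent experiments.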

[16] = Binding affinity to GC-28 DNA (unknown origin) minor groove by DAPI staining based spectrophotometry
Outline: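 DAPI–DNA complex fluorescence read at 460 nm emission band; test compound added to the preformed complex and loss of fluorescence followed.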

HEK293 [17] = test: Induction of cell death in HEK293 cells at 15 to 20 uM after 48 hrs by DAPI staining based fluorescence microscopy; format: functional; details: Homo sapiens
HEK293 [18] = test: Induction of cell cycle arrest in HEK293 cells assessed as accumulation at G1 phase at 20 uM after 48 hrs by propidium iodide staining based flow cytometry (reference value: 53.21 +/- 0.8%); format: functional, Homo sapiens
[19] = Drug hydrolysis in pH 7.4 PBS buffer assessed as first order rate constant for andrographolide formation by HPLC method; format: physicochemical
Outline: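 Compound in PBS pH 7.4 without enzyme; unreacted parent quantified by HPLC at time intervals. Decay fitted to first-order rate equation to give rate constant and half-life.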

[20] = Induction of DNA adduct formation (unknown origin) using guanosine in presence of glacial acetic acid at 75 degC incubated for 12 hrs by TLC method; outline: as §2
HEK293 [21] = test: Induction of apoptosis in HEK293 cells at 20 uM after 48 hrs by propidium iodide staining based flow cytometry relative to untreated control; format: functional, Homo sapiens
HEK293 [22] = test: Induction of apoptosis in HEK293 cells at 5 to 20 uM after 48 hrs by DAPI staining based fluorescence microscopy; format: functional, cell-based; details: Homo sapiens
HEK293 [23] = test: Induction of cell cycle arrest in HEK293 cells assessed as accumulation at S phase at 10 uM after 48 hrs by propidium iodide staining based flow cytometry (reference value: 19.9 +/- 0.5%); format: functional, Homo sapiens
Vero = test: Cytotoxicity against african green monkey Vero cells after 48 hrs by MTT assay; format: cell-based; details: chlorocebus sabaeus; outline: as §1
HEK293 [24] = test: Induction of apoptosis in HEK293 cells at 15 uM after 48 hrs by propidium iodide staining based flow cytometry (reference value: 24.26 +/- 0.8%); format: functional, Homo sapiens
HEK293 [25] = test: Reduction in Bcl-xL expression in HEK293 cells at LC50 level after 48 hrs by Western blot method; format: functional, cell-based; details: Homo sapiens
HEK293 [26] = test: Induction of apoptosis in HEK293 cells at 20 uM after 48 hrs by propidium iodide staining based flow cytometry (reference value: 24.26 +/- 0.8%); format: functional, Homo sapiens
[27] = Retention time of the compound by HPLC method; format: physicochemical
MCF7 = test: Cytotoxicity against human MCF7 cells after 48 hrs by MTT assay; format: functional; details: MCF7, 48 h, read-out: LC50 (the source's name); outline: as §1
HEK293 [28] = test: Induction of cell cycle arrest in HEK293 cells assessed as accumulation at G1 phase at 10 uM after 48 hrs by propidium iodide staining based flow cytometry (reference value: 53.21 +/- 0.8%); format: functional, Homo sapiens
HEK293 [29] = test: Reduction in NFkappaB expression in p53 deficient HEK293 cells at LC50 level after 48 hrs by Western blot method; format: functional, cell-based; details: Homo sapiens
HEK293 [30] = test: Induction of cell cycle arrest in HEK293 cells assessed as accumulation at S phase at 15 uM after 48 hrs by propidium iodide staining based flow cytometry (reference value: 19.9 +/- 0.5%); format: functional, Homo sapiens
[31] = target: T1, Nuclear factor NF-kappa-B complex (Homo sapiens); test: Inhibition of NFkappaB (unknown origin) expressed in HEK293 cells assessed as reduction in transcriptional activity at 5 uM after 48 hrs by luciferase reporter gene assay; format: cell-based; outline: as §3
Calf thymus DNA = test: Binding affinity to calf thymus DNA at 3.33 to 20 uM after 2 hrs by UV-visible absorption spectroscopy; format: nucleic-acid assay; details: Bos taurus
Outline: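 CT-DNA at fixed […] in 50 mM Tris-HCl/NaCl pH 7.5, incubated with compound for 2 h at 37 °C, scanned 200–400 nm after dilution. Spectra normalized at 230 nm. Fraction bound q from absorbance near 260 nm; Boltzmann fit, Kb as reciprocal of half-saturation concentration.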

T1 sequence (P19838 whole entry, looked up): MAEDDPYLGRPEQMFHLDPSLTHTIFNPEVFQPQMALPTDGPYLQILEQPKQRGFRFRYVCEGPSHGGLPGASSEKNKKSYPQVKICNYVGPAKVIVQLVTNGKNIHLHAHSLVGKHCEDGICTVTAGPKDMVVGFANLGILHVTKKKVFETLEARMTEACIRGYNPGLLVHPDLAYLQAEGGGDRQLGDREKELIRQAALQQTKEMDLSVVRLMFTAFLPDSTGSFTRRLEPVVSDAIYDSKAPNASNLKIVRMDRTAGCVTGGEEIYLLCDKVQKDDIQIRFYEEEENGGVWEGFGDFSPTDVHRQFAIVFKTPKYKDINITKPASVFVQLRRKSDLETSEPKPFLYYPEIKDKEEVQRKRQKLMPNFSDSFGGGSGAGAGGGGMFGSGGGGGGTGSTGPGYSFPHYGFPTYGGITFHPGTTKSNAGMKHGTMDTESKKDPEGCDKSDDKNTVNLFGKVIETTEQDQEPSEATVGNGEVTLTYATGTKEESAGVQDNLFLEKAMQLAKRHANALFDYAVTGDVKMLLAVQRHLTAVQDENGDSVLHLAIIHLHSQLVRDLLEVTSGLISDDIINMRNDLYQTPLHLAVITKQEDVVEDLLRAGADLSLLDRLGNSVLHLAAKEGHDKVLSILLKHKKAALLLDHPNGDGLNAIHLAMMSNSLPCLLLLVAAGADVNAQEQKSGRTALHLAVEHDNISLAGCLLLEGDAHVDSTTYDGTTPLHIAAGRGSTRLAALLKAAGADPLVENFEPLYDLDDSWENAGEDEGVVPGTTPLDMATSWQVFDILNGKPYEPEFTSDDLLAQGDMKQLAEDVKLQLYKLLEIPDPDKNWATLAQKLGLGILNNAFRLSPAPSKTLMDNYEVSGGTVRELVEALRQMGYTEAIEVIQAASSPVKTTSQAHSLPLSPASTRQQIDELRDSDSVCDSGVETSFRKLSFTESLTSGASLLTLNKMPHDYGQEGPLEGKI
T1 sequence (Q00653 whole entry, looked up): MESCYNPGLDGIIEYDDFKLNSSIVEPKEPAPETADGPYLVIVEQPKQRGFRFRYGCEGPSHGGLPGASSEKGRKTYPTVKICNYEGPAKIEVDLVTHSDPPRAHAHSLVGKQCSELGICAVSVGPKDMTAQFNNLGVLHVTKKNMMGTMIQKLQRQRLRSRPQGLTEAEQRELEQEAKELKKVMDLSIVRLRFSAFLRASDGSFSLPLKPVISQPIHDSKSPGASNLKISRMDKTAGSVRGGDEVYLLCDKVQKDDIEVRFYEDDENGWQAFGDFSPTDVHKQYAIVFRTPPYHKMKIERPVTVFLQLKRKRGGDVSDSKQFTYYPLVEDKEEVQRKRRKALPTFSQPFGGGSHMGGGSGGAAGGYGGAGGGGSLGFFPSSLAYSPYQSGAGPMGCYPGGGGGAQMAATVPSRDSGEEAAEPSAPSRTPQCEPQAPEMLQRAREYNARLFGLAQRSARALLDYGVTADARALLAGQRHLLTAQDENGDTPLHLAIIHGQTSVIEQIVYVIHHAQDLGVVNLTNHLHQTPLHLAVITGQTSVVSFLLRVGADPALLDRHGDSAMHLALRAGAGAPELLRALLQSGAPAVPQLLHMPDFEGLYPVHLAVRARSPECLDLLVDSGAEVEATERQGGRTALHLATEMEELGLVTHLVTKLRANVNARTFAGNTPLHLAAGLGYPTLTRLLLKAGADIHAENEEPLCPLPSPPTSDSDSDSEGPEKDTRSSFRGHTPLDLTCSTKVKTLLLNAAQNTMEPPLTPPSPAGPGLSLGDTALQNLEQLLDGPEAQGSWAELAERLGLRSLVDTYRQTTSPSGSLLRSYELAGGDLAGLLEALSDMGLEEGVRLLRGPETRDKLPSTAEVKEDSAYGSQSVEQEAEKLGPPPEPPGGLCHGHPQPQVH
T1 sequence (Q04206 whole entry, looked up): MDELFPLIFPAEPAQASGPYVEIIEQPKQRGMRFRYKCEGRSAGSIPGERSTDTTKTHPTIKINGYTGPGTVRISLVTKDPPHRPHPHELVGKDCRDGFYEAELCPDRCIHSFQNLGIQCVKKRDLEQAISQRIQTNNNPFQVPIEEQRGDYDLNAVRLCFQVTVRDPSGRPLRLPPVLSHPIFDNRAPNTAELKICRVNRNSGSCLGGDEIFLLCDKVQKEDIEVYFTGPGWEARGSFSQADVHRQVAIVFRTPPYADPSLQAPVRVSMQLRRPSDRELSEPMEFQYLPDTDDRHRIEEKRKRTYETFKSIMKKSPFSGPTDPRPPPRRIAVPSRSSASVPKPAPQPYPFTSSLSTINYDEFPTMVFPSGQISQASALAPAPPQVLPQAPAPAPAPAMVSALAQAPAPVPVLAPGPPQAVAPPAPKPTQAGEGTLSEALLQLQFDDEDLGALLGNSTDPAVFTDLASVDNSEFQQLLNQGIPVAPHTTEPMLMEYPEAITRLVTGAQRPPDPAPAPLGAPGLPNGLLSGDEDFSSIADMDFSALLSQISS

## C=C1CC[C@@H]2[C@](C)(CO)[C@H](O)CC[C@@]2(C)[C@@H]1C/C=C1/C(=O)OC[C@H]1OC(=O)CI
HEK293 [1]
  Activity: 0.69%
[2]
  t1/2: 35 min
HEK293 [3]
  Activity: 2.74%
HEK293 [4]
  Activity: Active
HEK293 [5]
  Activity: inactive
[6]
  LC50: > 40 µM
HEK293 [7]
  Activity: inactive
HEK293 [8]
  Activity: 1.66%
HEK293 [9]
  Activity: Active
HEK293 [10]
  Activity: 1.28%
HEK293 [11]
  Activity: Active
HEK293 [12]
  Activity: inactive
HEK293 [13]
  CC50: 8 µM
[14]
  Activity: inactive
[15]
  inhibition: Dose-dependent effect
[16]
  Activity: Active
HEK293 [17]
  Activity: Active
HEK293 [18]
  Activity: 7.96%
[19]
  K: 0.02 min⁻¹
[20]
  Activity: inactive
HEK293 [21]
  fold change (FC): >5
HEK293 [22]
  Activity: Dose-dependent effect
HEK293 [23]
  Activity: 7.57%
Vero
  LC50: 45 µM
HEK293 [24]
  Activity: 78.5%
HEK293 [25]
  Activity: Active
HEK293 [26]
  Activity: 89.69%
[27]
  Retention_time: 26.9 min
MCF7
  CC50: 6 µM
HEK293 [28]
  Activity: 15.6%
HEK293 [29]
  Activity: inactive
HEK293 [30]
  Activity: 5.67%
[31]
  fold change (FC): 5
Calf thymus DNA
  Kb: 2.5 ×10⁵ /M
